In ChEMBL document CHEMBL1134088, “Fine Tuning of physico-chemical parameters to optimise a new series of novobiocin analogues” (Bioorg Med Chem Lett, 2001):
≈ marks a conversion by molar mass, not a printed value.

Assays:
[1] = pKa value was determined; assay type: physicochemical
[2] = test system: Staphylococcus aureus; experiment: Compound was evaluated for its minimum inhibitory concentration against Staphylococcus aureus; assay type: functional
Summary of the method: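 MIC by 2-fold broth microdilution, read after 24-h incubation; S. aureus strain 011HT3, no particular resistance phenotype.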

[3] = biological target: DNA gyrase (Escherichia coli, UniProt P0AES4+P0AES6); experiment: Inhibitory activity against Escherichia coli DNA gyrase; assay type: protein-complex assay
[4] = test system: Staphylococcus aureus; experiment: Compound was evaluated for its minimum inhibitory concentration against Staphylococcus aureus in presence of 10% serum; assay type: functional
Summary of the method: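 MIC against S. aureus strain 011HT3 (no particular resistance phenotype) in medium containing serum proteins; 2-fold broth microdilution, read after 24-h incubation.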

| Structure (SMILES) | pKa [1] | MIC [2] | IC50 [3] | MIC [4] |
| --- | --- | --- | --- | --- |
| CO[C@@H]1[C@@H](OC(=O)c2ccc(C)[nH]2)[C@@H](O)[C@H](Oc2ccc3c(N4CCN(C)CC4)cc(=O)oc3c2C)OC1(C)C | 7.3 | 0.15 µg/mL (≈ 0.27 µM) | 540 nM | 0.3 µg/mL |
| CO[C@@H]1[C@@H](OC(N)=O)[C@@H](O)[C@H](Oc2ccc3c(O)c(NC(=O)c4ccc(O)c(CC=C(C)C)c4)c(=O)oc3c2C)OC1(C)C [NOVOBIOCIN] | 3.6 | < 0.04 µg/mL | – | 2.5 µg/mL |
| CO[C@@H]1[C@@H](OC(=O)c2ccc(C)[nH]2)[C@@H](O)[C@H](Oc2ccc3c(N4CCNC(C)C4)cc(=O)oc3c2C)OC1(C)C (some centres not stated) | 8.3 | 2.5 µg/mL (≈ 4.5 µM) | 225 nM | 2.5 µg/mL |
| CCN1CCN(c2cc(=O)oc3c(C)c(O[C@@H]4OC(C)(C)[C@H](OC)[C@@H](OC(=O)c5ccc(C)[nH]5)[C@H]4O)ccc23)CC1 | 7.5 | 0.6 µg/mL (≈ 1.05 µM) | 439 nM | 2.5 µg/mL |
| CO[C@@H]1[C@@H](OC(=O)c2ccc(C)[nH]2)[C@@H](O)[C@H](Oc2ccc3c(N4CC[N+](C)(C)CC4)cc(=O)oc3c2C)OC1(C)C | – | > 40 µg/mL | 245 nM | > 40 µg/mL |
| CO[C@@H]1[C@@H](OC(=O)c2ccc(C)[nH]2)[C@@H](O)[C@H](Oc2ccc3c(N(C)CCN(C)C)cc(=O)oc3c2C)OC1(C)C | 8.2 | 5 µg/mL (≈ 8.97 µM) | 628 nM | 5 µg/mL |
| CO[C@@H]1[C@@H](OC(=O)c2ccc(C)[nH]2)[C@@H](O)[C@H](Oc2ccc3c(N4CC(C)NC(C)C4)cc(=O)oc3c2C)OC1(C)C (some centres not stated) | 8 | 2.5 µg/mL (≈ 4.39 µM) | 281 nM | 2.5 µg/mL |
| CO[C@@H]1[C@@H](OC(=O)c2ccc(C)[nH]2)[C@@H](O)[C@H](Oc2ccc3c(N4CCC(N(C)C)CC4)cc(=O)oc3c2C)OC1(C)C | 9 | 2.5 µg/mL (≈ 4.28 µM) | 480 nM | 2.5 µg/mL |
| CO[C@@H]1[C@@H](OC(=O)c2ccc(C)[nH]2)[C@@H](O)[C@H](Oc2ccc3c(N4CCNCC4)cc(=O)oc3c2C)OC1(C)C | 8.3 | 5 µg/mL (≈ 9.23 µM) | 231 nM | 5 µg/mL |
| CO[C@@H]1[C@@H](OC(=O)c2ccc(C)[nH]2)[C@@H](O)[C@H](Oc2ccc3c(N4CCN(C)CC4)c(Cl)c(=O)oc3c2C)OC1(C)C | 7.4 | 1.2 µg/mL (≈ 2.03 µM) | 847 nM | 20 µg/mL |
| CO[C@@H]1[C@@H](OC(=O)c2ccc(C)[nH]2)[C@@H](O)[C@H](Oc2ccc3c(N4CCN(c5ccccn5)CC4)cc(=O)oc3c2C)OC1(C)C | 5.5 | 0.3 µg/mL (≈ 0.485 µM) | 1780 nM | 10 µg/mL |
